pIC50: −log10 of the molar value.
Key:
[1] = molecular target: Cytochrome P450 2C19 (Homo sapiens, UniProt P33261); assay: Inhibition of CYP2C19 (unknown origin); format: ADME
[2] = molecular target: T1, Cytochrome P450 2A6 (Homo sapiens, UniProt P11509); assay: Inhibition of CYP2A6 (unknown origin); format: ADME
T1 sequence (P11509 whole entry): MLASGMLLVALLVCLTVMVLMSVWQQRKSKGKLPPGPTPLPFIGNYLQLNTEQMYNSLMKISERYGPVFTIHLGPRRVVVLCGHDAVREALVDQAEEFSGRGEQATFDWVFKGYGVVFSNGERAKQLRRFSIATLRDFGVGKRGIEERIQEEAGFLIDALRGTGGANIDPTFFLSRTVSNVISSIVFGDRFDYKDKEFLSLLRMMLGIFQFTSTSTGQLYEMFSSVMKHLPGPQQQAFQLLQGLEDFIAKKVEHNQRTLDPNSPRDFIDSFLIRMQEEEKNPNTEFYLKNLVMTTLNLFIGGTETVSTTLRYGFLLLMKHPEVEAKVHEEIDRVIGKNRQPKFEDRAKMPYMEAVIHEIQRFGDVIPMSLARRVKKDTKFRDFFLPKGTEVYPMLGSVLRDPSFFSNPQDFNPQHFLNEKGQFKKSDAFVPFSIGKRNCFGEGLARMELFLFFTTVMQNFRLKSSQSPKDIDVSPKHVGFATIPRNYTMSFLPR

[3] = Cmax in monkey at 10 mg/kg, po; format: ADME, organism-based, Macaca mulatta; set-up: dose 10 mg/kg, route oral; settings: rhesus monkey, in vivo
Outline: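 Single intravenous dose of 2 mg/kg and single oral dose of 10 mg/kg, given separately, in rat, dog and monkey. Clearance and half-life taken from the iv arm; Cmax from the oral arm.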

Sequence of Cytochrome P450 2C19 (P33261 whole entry): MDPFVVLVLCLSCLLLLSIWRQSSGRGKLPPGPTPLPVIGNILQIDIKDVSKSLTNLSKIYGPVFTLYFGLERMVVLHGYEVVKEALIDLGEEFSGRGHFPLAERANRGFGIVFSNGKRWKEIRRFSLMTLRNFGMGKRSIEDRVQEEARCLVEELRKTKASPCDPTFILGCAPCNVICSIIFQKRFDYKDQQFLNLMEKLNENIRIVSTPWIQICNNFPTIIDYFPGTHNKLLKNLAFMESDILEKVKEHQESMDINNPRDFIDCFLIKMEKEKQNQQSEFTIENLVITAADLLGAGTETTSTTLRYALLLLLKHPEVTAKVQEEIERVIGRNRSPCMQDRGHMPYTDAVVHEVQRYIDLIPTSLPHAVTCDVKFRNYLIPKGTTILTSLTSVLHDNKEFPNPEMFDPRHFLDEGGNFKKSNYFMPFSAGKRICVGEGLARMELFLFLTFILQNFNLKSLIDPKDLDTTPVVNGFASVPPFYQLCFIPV

pIC50 [1]: < 4.00
pIC50 [2]: < 4.00
Cmax [3]: 2970 ng/mL
Structure (SMILES): Cc1c(-c2cn(C(C)C)c(=O)c3ccccc23)c2cc(F)ccc2n1CC(=O)O
